Measured values as given in ChEMBL document CHEMBL3259597 (J Med Chem, 2014).

Tests used:
[1] = Lipophilicity, log D of the compound by octanol/buffer shake flask method; type: physicochemical
[2] = Oral bioavailability in rat at 5 mg/kg; type: ADME, organism-based; conditions: in vivo
Procedure, shortened: (§1)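 Rat pharmacokinetics after a single IV dose of 1 mg/kg and an oral dose of 5 mg/kg. Reported parameters are AUC, t1/2, clearance, Vss and oral bioavailability.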

[3] = AUC in Sprague-Dawley rat at 3 mg/kg, po; type: ADME, organism-based; parameters: dose 3 mg/kg, route oral; conditions: plasma
Procedure, shortened: (§2)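 Male Sprague-Dawley rats, about 11 weeks old (300−400 g), singly housed with chow and water ad libitum. […] Urine was collected overnight predose and at 0−2, 2−4 and 4−7 h postdose for Na+ and K+, normalised to creatinine. Plasma drug was measured by LC-MS.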

[4] = Volume of distribution at steady state in rat at 1 mg/kg, iv; type: ADME, organism-based; parameters: dose 1 mg/kg, route intravenous; conditions: in vivo, read-out: Vdss; procedure, shortened: as §1
[5] = AUC in Sprague-Dawley rat at 30 mg/kg, po; type: ADME, organism-based; parameters: dose 30 mg/kg, route oral; conditions: plasma; procedure, shortened: as §2
[6] = AUC in rat at 5 mg/kg, po; type: ADME, organism-based; parameters: dose 5 mg/kg, route oral; conditions: plasma; procedure, shortened: as §1
[7] = Clearance in rat at 1 mg/kg, iv; type: ADME, organism-based; parameters: dose 1 mg/kg, route intravenous; conditions: in vivo; procedure, shortened: as §1
[8] = Half life in rat at 1 mg/kg, iv; type: ADME, organism-based; parameters: dose 1 mg/kg, route intravenous; conditions: in vivo; procedure, shortened: as §1
[9] = AUC in rat at 1 mg/kg, iv; type: ADME, organism-based; parameters: dose 1 mg/kg, route intravenous; conditions: plasma; procedure, shortened: as §1
[10] = Intrinsic clearance in human liver microsomes; type: ADME; conditions: read-out: CLH
[11] = AUC in Sprague-Dawley rat at 10 mg/kg, po; type: ADME, organism-based; parameters: dose 10 mg/kg, route oral; conditions: plasma; procedure, shortened: as §2

logD [1] | SMILES | also measured
2.1 | COc1cc(C2=NN(c3ccc(C#N)c(Cl)c3)[C@@H](C3CCCC3)C2)ccc1C(=O)O | –
2.6 | CCOc1cc(C2=NN(c3ccc(C#N)c(Cl)c3)[C@@H](C3CCCC3)C2)ccc1C(=O)O | –
2.2 | COc1cc(C2=NN(c3ccc(C#N)c(C)c3)[C@@H](C3CCCC3)C2)ccc1C(=O)O | –
2.7 | CCOc1cc(C2=NN(c3ccc(C#N)c(C)c3)[C@@H](C3CCCC3)C2)ccc1C(=O)O | –
2 | COc1nc(C2=NN(c3ccc(C#N)c(C)n3)[C@@H](C3CCCC3)C2)ccc1C(=O)O | –
1.7 | COc1cc(C2=NN(c3ccc(C#N)c(C)n3)[C@@H](C3CCCC3)C2)ccc1C(=O)O | –
2.6 | Cc1nc(N2N=C(c3ccc(C(=O)O)cc3)C[C@@H]2C2CCCC2)ccc1C#N | –
3 | CCOc1nc(C2=NN(c3ccc(C#N)c(C)c3)[C@@H](C3CCCC3)C2)ccc1C(=O)O | –
1.6 | COc1nc(C2=NN(c3ccc(C#N)c(C)n3)[C@@H](C(C)C)C2)ccc1C(=O)O | –
3.8 | COc1nc(C2=NN(c3ccc(C#N)c(C)c3)[C@@H](C3CCCC3)C2)ccc1C(N)=O | –
3.5 | COc1nc(C2=NN(c3ccc(C#N)c(C)c3)[C@@H](C3CCCC3)C2)ccc1C(=O)N(C)C | –
3.4 | COc1nc(C2=NN(c3ccc(C#N)c(C)n3)[C@@H](C3CCCC3)C2)ccc1C(N)=O | –
3.2 | CNC(=O)c1ccc(C2=NN(c3ccc(C#N)c(C)n3)[C@@H](C3CCCC3)C2)nc1OC | –
4.1 | COc1nc(C2=NN(c3ccc(C#N)c(C)n3)[C@@H](C3CCCC3)C2)ccc1C(=O)N(C)C | –
2.3 | COc1nc(C2=NN(c3ccc(C#N)c(C)c3)[C@@H](C3CCCC3)C2)ccc1C(=O)NS(C)(=O)=O | microsomal CLint [10]: 175 µL/min/mg
1.9 | COc1nc(C2=NN(c3ccc(C#N)c(C)n3)[C@@H](C3CCCC3)C2)ccc1C(=O)NS(C)(=O)=O | –
3.2 | COc1nc(C2=NN(c3ccc(C#N)c(C)c3)[C@@H](C3CCCC3)C2)ccc1C(=O)Nc1nnn[nH]1 | –

SMILES | logD [1] | also measured
COc1nc(C2=NN(c3ccc(C#N)c(C)c3)[C@@H](C3CCCC3)C2)ccc1C(=O)O | 2.2 | bioavailability [2]: 54%; AUC [3]: 1170 ng·h/mL; Vd [4]: 3.1 L/kg; AUC [5]: 33600 ng·h/mL; AUC [6]: 1320 ng·h/mL; clearance [7]: 33 mL/min/kg; half-life [8]: 138 min; AUC [9]: 494 ng·h/mL; microsomal CLint [10]: < 14 µL/min/mg; AUC [11]: 9240 ng·h/mL
COc1nc(C2=NN(c3ccc(C#N)c(C)c3)[C@H](C3CCCC3)C2)ccc1C(=O)O | 2.2 | –
COc1nc(C2=NN(c3ccc(C#N)c(Cl)c3)[C@@H](C3CCCC3)C2)ccc1C(=O)O | 2.3 | –
CNC(=O)c1ccc(C2=NN(c3ccc(C#N)c(C)c3)[C@@H](C3CCCC3)C2)nc1OC | 4.4 | –
N#Cc1ccc(N2N=C3c4ccc(C(=O)O)cc4CC[C@@H]3[C@@H]2C2CCCC2)cc1Cl [PF-03882845] | 3.5 | –
